ChEMBL document CHEMBL4002615, “Investigation of piperazine benzamides as human β3 adrenergic receptor agonists for the treatment of overactive bladder” (Bioorg Med Chem Lett, 2017)

What was measured:
[1] = Oral bioavailability in dog at 2 mg/kg; type: ADME, organism-based, Canis lupus familiaris; details: in vivo
[2] = system: Rattus norvegicus; experiment: Unbound clearance in rat at 1 mg/kg, iv or 2 mg/kg, po; type: ADME, organism-based; details: in vivo
[3] = Unbound fraction in rat at 1 mg/kg, iv or 2 mg/kg, po; type: ADME, organism-based; details: in vivo
[4] = molecular target: T1, Beta-3 adrenergic receptor (Homo sapiens, UniProt P13945); experiment: Agonist activity at human beta3 adrenergic receptor relative to R-(-)-isoproterenol
Target sequence in this assay (P13945 whole entry, looked up): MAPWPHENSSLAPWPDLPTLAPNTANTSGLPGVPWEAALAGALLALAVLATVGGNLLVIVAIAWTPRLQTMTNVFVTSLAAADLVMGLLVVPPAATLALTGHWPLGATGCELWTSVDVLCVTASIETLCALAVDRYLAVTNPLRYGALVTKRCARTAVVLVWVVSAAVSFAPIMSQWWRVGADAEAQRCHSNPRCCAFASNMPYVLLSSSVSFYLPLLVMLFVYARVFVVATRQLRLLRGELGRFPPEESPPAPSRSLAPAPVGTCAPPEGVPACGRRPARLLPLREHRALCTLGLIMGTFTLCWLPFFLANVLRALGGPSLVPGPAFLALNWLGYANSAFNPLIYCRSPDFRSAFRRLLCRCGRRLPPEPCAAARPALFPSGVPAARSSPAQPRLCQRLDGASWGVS

[5] = Induction of phospholipidosis in human HepG2 cells; type: cell-based; details: read-out: A50
[6] = Half life in rat at 1 mg/kg, iv or 2 mg/kg, po; type: ADME, organism-based; details: in vivo
[7] = molecular target: Sodium channel protein type 5 subunit alpha (Homo sapiens, UniProt Q14524); experiment: Inhibition of human Nav1.5 by electrophysiology method
Sequence of Sodium channel protein type 5 subunit alpha (Q14524 whole entry): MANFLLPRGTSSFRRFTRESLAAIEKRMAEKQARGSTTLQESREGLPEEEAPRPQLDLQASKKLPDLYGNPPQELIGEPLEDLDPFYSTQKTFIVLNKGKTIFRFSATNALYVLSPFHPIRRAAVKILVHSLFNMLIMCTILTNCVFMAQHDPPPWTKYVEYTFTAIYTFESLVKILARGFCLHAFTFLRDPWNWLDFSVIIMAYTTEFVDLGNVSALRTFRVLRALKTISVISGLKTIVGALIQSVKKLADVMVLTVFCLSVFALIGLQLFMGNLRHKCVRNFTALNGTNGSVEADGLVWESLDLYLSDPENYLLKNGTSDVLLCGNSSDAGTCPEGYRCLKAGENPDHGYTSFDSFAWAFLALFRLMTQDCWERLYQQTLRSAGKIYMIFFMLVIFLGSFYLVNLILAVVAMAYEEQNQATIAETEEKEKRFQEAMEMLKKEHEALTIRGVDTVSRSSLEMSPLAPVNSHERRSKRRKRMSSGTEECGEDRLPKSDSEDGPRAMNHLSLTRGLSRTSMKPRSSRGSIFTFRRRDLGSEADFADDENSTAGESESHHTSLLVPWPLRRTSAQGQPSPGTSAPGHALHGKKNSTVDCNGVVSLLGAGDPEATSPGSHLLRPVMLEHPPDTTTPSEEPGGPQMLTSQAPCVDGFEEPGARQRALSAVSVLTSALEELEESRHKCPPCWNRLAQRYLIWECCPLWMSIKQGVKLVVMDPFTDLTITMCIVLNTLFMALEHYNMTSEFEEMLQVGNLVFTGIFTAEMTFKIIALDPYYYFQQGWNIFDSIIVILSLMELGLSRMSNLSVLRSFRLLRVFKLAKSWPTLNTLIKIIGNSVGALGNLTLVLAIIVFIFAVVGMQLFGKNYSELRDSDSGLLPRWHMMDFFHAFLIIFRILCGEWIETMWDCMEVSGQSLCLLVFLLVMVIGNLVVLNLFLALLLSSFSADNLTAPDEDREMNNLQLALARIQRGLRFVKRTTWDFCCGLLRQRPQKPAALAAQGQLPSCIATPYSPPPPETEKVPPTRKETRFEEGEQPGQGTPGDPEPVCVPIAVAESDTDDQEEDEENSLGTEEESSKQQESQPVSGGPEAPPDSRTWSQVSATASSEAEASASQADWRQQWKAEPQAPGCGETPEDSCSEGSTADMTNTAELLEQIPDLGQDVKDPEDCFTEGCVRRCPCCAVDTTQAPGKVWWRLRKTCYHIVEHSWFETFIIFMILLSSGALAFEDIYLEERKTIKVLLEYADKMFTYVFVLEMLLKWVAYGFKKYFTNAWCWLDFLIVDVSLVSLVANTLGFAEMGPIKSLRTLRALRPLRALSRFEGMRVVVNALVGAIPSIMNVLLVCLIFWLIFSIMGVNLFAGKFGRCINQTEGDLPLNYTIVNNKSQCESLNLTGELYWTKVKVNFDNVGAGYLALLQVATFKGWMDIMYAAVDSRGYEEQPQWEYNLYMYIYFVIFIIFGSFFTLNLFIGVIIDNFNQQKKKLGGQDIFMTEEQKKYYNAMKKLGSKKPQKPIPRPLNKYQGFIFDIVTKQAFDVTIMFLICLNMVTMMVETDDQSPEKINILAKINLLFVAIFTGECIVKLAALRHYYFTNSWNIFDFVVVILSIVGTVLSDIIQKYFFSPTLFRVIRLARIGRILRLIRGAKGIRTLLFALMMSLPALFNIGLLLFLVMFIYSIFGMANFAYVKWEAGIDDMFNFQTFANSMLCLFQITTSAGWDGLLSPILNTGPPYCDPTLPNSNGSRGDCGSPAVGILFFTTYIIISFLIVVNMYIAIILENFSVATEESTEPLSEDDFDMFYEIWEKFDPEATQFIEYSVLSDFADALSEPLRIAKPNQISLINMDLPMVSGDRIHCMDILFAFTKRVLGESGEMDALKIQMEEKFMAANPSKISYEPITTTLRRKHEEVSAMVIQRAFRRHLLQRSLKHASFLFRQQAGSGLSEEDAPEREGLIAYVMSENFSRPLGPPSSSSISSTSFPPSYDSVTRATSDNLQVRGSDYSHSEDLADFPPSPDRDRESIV

[8] = Volume of distribution in dog at 0.5 mg/kg, iv or 2 mg/kg, po; type: ADME, organism-based, Canis lupus familiaris; details: in vivo
[9] = Volume of distribution in rat at 1 mg/kg, iv or 2 mg/kg, po; type: ADME, organism-based; details: in vivo
[10] = molecular target: Sodium-dependent serotonin transporter (Homo sapiens, UniProt P31645); experiment: Inhibition of SERT (unknown origin)
Sequence of Sodium-dependent serotonin transporter (P31645 whole entry): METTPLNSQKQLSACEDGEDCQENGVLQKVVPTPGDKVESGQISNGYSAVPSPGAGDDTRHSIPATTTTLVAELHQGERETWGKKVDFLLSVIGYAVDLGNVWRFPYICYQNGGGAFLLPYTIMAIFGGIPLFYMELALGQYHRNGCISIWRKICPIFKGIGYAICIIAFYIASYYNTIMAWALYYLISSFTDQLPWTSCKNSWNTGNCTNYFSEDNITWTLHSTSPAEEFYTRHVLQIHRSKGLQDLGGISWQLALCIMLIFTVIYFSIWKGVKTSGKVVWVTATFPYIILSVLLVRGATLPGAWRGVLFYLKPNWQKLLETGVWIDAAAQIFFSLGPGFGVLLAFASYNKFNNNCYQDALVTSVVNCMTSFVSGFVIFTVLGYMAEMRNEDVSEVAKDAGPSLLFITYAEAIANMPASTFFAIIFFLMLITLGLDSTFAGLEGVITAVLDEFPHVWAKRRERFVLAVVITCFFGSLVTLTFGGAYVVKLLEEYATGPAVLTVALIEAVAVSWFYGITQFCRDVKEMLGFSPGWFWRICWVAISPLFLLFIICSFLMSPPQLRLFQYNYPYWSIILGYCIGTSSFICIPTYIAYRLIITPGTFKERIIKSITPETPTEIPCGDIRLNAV

[11] = Plasma clearance in rat at 1 mg/kg, iv or 2 mg/kg, po; type: ADME, organism-based
[12] = system: Rattus norvegicus; experiment: Total dose normalized AUC in rat 2 mg/kg, po; type: ADME, organism-based; details: in vivo
[13] = system: Rattus norvegicus; experiment: Unbound dose normalized AUC in rat 2 mg/kg, po; type: ADME, organism-based; details: in vivo
[14] = system: Canis familiaris; experiment: Unbound clearance in dog at 0.5 mg/kg, iv or 2 mg/kg, po; type: ADME, organism-based, Canis lupus familiaris; details: in vivo
[15] = molecular target: Beta-2 adrenergic receptor (Homo sapiens, UniProt P07550); experiment: Activity at human beta2 adrenergic receptor
Sequence of Beta-2 adrenergic receptor (P07550 whole entry): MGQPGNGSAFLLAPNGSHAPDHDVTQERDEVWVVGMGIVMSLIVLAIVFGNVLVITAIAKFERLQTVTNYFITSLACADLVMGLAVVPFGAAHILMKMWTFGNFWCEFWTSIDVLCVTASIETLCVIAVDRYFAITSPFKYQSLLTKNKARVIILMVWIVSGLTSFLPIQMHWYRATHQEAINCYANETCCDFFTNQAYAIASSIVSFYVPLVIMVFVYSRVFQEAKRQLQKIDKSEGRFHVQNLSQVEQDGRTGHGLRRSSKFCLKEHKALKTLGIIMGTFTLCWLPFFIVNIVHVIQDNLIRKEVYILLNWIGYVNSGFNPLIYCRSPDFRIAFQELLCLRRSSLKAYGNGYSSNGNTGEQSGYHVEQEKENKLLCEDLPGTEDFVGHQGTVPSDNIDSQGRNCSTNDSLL

[16] = Plasma clearance in dog at 0.5 mg/kg, iv or 2 mg/kg, po; type: ADME, organism-based, Canis lupus familiaris
[17] = molecular target: Sodium-dependent noradrenaline transporter (Homo sapiens, UniProt P23975); experiment: Inhibition of NET (unknown origin) expressed in HEK293 cells assessed as reduction in norepinephrine reuptake; type: cell-based
Sequence of Sodium-dependent noradrenaline transporter (P23975 whole entry): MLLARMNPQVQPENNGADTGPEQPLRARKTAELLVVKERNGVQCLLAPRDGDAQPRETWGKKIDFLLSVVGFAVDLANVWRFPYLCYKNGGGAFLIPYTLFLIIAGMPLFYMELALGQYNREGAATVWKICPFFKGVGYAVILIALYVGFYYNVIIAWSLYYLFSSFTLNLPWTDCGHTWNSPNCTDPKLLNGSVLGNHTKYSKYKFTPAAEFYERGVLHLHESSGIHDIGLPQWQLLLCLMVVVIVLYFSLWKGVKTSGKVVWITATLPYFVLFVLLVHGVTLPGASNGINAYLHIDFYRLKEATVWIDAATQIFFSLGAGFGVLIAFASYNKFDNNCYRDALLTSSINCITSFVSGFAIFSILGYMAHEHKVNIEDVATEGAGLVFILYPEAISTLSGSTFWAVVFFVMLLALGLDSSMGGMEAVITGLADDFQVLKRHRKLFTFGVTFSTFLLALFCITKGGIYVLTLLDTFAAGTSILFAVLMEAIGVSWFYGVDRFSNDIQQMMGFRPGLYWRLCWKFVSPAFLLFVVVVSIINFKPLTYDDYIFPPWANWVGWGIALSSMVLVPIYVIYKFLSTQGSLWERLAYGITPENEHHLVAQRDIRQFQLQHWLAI

[18] = system: Canis familiaris; experiment: Total dose normalized AUC in dog at 2 mg/kg, po; type: ADME, organism-based, Canis lupus familiaris; details: in vivo
[19] = molecular target: Beta-1 adrenergic receptor (Homo sapiens, UniProt P08588); experiment: Activity at human beta1 adrenergic receptor
Sequence of Beta-1 adrenergic receptor (P08588 whole entry): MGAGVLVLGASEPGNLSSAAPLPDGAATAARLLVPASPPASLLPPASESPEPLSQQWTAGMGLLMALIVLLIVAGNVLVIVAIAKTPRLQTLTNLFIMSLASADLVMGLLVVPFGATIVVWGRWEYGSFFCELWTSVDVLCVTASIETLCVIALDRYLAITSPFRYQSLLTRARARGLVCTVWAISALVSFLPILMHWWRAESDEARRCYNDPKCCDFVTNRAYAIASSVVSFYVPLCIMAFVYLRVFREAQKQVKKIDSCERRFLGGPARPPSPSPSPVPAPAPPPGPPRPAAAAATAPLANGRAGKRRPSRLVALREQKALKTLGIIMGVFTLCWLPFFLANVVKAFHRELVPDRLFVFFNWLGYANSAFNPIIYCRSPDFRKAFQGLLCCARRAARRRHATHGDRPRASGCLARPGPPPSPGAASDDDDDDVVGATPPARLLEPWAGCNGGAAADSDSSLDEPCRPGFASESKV

[20] = Half life in dog at 0.5 mg/kg, iv or 2 mg/kg, po; type: ADME, organism-based, Canis lupus familiaris; details: in vivo
[21] = molecular target: T1, Beta-3 adrenergic receptor; experiment: Agonist activity at human beta3 adrenergic receptor
Outline: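 Human β3 receptor agonist EC50 given as the mean of at least two experiments.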
Target sequence in this assay (P13945 whole entry): as the sequence (P13945 whole entry, looked up) above

[22] = Oral bioavailability in rat 2 mg/kg; type: ADME, organism-based; details: in vivo
[23] = system: Canis familiaris; experiment: Unbound dose normalized AUC in dog at 2 mg/kg, po; type: ADME, organism-based, Canis lupus familiaris; details: in vivo
[24] = Unbound fraction in dog at 0.5 mg/kg, iv or 2 mg/kg, po; type: ADME, organism-based, Canis lupus familiaris; details: in vivo
[25] = molecular target: Voltage-gated inwardly rectifying potassium channel KCNH2 (Homo sapiens, UniProt Q12809); experiment: Inhibition of human ERG
[26] = Plasma clearance in rat at 0.5 mg/kg, iv administered as cassette dose or 2 mg/kg, po; type: ADME, organism-based
[27] = Half life in rat at 0.5 mg/kg, iv administered as cassette dose or 2 mg/kg, po; type: ADME, organism-based; details: in vivo
[28] = Volume of distribution in rat at 0.5 mg/kg, iv administered as cassette dose or 2 mg/kg, po; type: ADME, organism-based; details: in vivo
[29] = Volume of distribution in rhesus monkey at 0.5 mg/kg, iv or 2 mg/kg, po; type: ADME, organism-based, Macaca mulatta; details: in vivo
[30] = system: Rhesus monkey; experiment: Total dose normalized AUC in rhesus monkey at 2 mg/kg, po; type: ADME, organism-based, Macaca mulatta; details: in vivo
[31] = Plasma clearance in rhesus monkey at 0.5 mg/kg, iv or 2 mg/kg, po; type: ADME, organism-based, Macaca mulatta
[32] = Oral bioavailability in rhesus monkey at 2 mg/kg; type: ADME, organism-based, Macaca mulatta; details: in vivo
[33] = system: Rhesus monkey; experiment: Unbound dose normalized AUC in rhesus monkey at 2 mg/kg, po; type: ADME, organism-based, Macaca mulatta; details: in vivo
[34] = system: Rhesus monkey; experiment: Unbound clearance in rhesus monkey at 0.5 mg/kg, iv or 2 mg/kg, po; type: ADME, organism-based, Macaca mulatta; details: in vivo
[35] = Unbound fraction in rhesus monkey at 0.5 mg/kg, iv or 2 mg/kg, po; type: ADME, organism-based, Macaca mulatta; details: in vivo
[36] = Half life in rhesus monkey at 0.5 mg/kg, iv or 2 mg/kg, po; type: ADME, organism-based, Macaca mulatta; details: in vivo

| Structure (SMILES) | bioavailability [1] [%] | CL free [2] [mL/min/kg] | fraction unbound [3] | Emax [4] [%] | AC50 [5] [µM] | half-life [6] [h] | IC50 [7] [µM] | Vd [8] [L/kg] | Vd [9] [L/kg] | IC50 [10] [µM] | clearance [11] [mL/min/kg] | AUC/dose [12] [µM·h/mg/kg] | fAUC/dose [13] [µM·h/mg/kg] | CL free [14] [mL/min/kg] | IC50 [15] [µM] | EC50 [17] [µM] | AUC/dose [18] [µM·h/mg/kg] | IC50 [19] [µM] | EC50 [21] [µM] | bioavailability [22] [%] | also measured |
| --- | --- | --- | --- | --- | --- | --- | --- | --- | --- | --- | --- | --- | --- | --- | --- | --- | --- | --- | --- | --- | --- |
| O=C(c1ccc(C[C@@H]2CC[C@H]([C@H](O)c3ccccc3)N2)cc1)N1CCN(Cc2nnn(CC(F)F)n2)CC1 | 20 | 182 | 0.56 | 101 | > 100 | 2.6 | > 30 | 13 | 21 | > 10 | 102 | 0.05 | 0.03 | 34 | > 20 | 0.827 | 0.29 | > 20 | 0.0015 | 16 | clearance [16]: 22 mL/min/kg; half-life [20]: 8.5 h; fAUC/dose [23]: 0.19 µM·h/mg/kg; fraction unbound [24]: 0.65 |
| Cc1noc(-c2cccc(CN3CCN(C(=O)c4ccc(C[C@@H]5CC[C@H]([C@H](O)c6ccccc6)N5)cc4)CC3)n2)n1 |  |  |  | 99 |  |  | > 30 |  |  | 8.79 |  |  |  |  | > 20 | 0.251 |  | > 20 | 0.00032 |  | IC50 [25]: > 60 µM; clearance [26]: 181 mL/min/kg; half-life [27]: 1.8 h; Vd [28]: 19 L/kg |
| O=C(c1ccc(C[C@@H]2CC[C@H]([C@H](O)c3ccccc3)N2)cc1)N1CCN(Cc2ncn(CC(F)F)n2)CC1 |  |  |  | 108 |  | 7.3 | > 30 |  | 57 | > 10 | 111 | 0.29 |  |  | > 20 | 0.026 |  | > 20 | 0.0029 | < 1 |  |
| CCc1nnc([C@H]2[C@@H]3CN(C(=O)c4ccc(C[C@@H]5CC[C@H]([C@H](O)c6ccccc6)N5)cc4)C[C@@H]32)o1 |  |  |  |  |  |  |  |  |  |  |  | 0.21 |  |  |  |  | 0.46 |  |  |  | Vd [29]: 5.2 L/kg; AUC/dose [30]: 0.06 µM·h/mg/kg; clearance [31]: 30 mL/min/kg; bioavailability [32]: 5% |
| O=C(c1ccc(C[C@@H]2CC[C@H]([C@H](O)c3ccccc3)N2)cc1)N1CCN(Cc2ccccn2)CC1 | 27 | 148 | 0.48 | 87 to 88 | 54 | 2.6 | > 30 | 6.4 | 19 | > 10 | 71 | 0.35 | 0.17 | 17 | > 20 | 0.339 | 1.3 | > 20 |  | 71 | Vd [29]: 11 L/kg; AUC/dose [30]: 0.34 µM·h/mg/kg; clearance [31]: 18 mL/min/kg; fAUC/dose [33]: 0.14 µM·h/mg/kg; CL free [34]: 43 mL/min/kg; fraction unbound [35]: 0.42; half-life [36]: 5.8 h; clearance [16]: 7.9 mL/min/kg; bioavailability [32]: 16%; half-life [20]: 12 h; fAUC/dose [23]: 0.62 µM·h/mg/kg; fraction unbound [24]: 0.48 |
